The target in one assay is Nucleic Acid. Briefly: Inhibition of telomerase by TRAP assay. The class given is nucleic-acid assay, Homo sapiens. A digest of the protocol:
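Human telomerase activity measured with a commercially available telomeric repeat amplification protocol (TRAP) kit. The value is the concentration giving 50% inhibition (telIC50). An internal reference telomerase inhibitor (BSU-1021) was run in the same assay.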

The test system of a further assay is SF-268. The assay can be described thus: Inhibition of human SF268 cell growth at 100 uM relative to control. In kind it is functional. The settings on record: values are per cent of control.
A further assay has as its system NCI-H460. The assay can be described thus: Inhibition of human NCI-H460 cell growth at 100 uM relative to control. The class given is functional. The settings on record: values are per cent of control.
The subject of another assay is MCF7. The assay can be described thus: Inhibition of human MCF7 cell growth at 100 uM relative to control. To be noted: values are per cent of control. In kind it is functional.

Take `CN(C)CCSc1ccc(-c2cc(-c3ccc(SCCN(C)C)cc3)ncn2)cc1`: the IC50 against Nucleic Acid was > 40 µM.

With `CCN(CC)CCSc1ccc(-c2cc(-c3ccc(SCCN(CC)CC)cc3)ncn2)cc1`, the growth, % of control at 100 µM with SF-268 was found to be 85%; in the assay with NCI-H460, 98%; in the assay with MCF7, 83%.

On to `OCCSc1ccc(-c2cc(-c3ccc(SCCO)cc3)ncn2)cc1`, for which the growth, % of control at 100 µM in the assay on SF-268 came out at 119%; in the assay with NCI-H460, 99%; in the assay with MCF7, 97%.

For the compound `c1nc(-c2ccc(SCCN3CCCCC3)cc2)cc(-c2ccc(SCCN3CCCCC3)cc2)n1`, the IC50 on Nucleic Acid was > 40 µM. The growth, % of control at 100 µM was 79% with SF-268, 98% in the assay on NCI-H460 and 68% in the assay with MCF7.

`CN(C)CCNC(=O)c1ccc(-c2cc(-c3ccc(C(=O)NCCN(C)C)cc3)ncn2)cc1`: the IC50 against Nucleic Acid was > 40 µM. The figures for the growth, % of control at 100 µM in the assay on SF-268, with NCI-H460 and in the assay on MCF7 were 108%, 100% and 96%, respectively.

Regarding `c1nc(-c2ccc(SCCN3CCOCC3)cc2)cc(-c2ccc(SCCN3CCOCC3)cc2)n1`, the growth, % of control at 100 µM with SF-268 was determined as 102%; with NCI-H460 it was 96%; in the assay with MCF7, 95%.

As for `COCCSc1ccc(-c2cc(-c3ccc(SCCOC)cc3)ncn2)cc1`, on Nucleic Acid, the IC50 is > 40 µM. The values for the growth, % of control at 100 µM with SF-268, in the assay with NCI-H460 and with MCF7 were 106%, 94% and 33%, respectively.

The compound `CCN(CC)CCNC(=O)c1ccc(-c2cc(-c3ccc(C(=O)NCCN(CC)CC)cc3)ncn2)cc1` came in with an IC50 against Nucleic Acid of 10 µM.

In the case of `O=C(NCCO)c1ccc(-c2cc(-c3ccc(C(=O)NCCO)cc3)ncn2)cc1`, the growth, % of control at 100 µM in the assay with SF-268 turned out to be 104%; in the assay on NCI-H460 it was 104%; with MCF7, 83%.

For orientation: IC50 means the concentration that inhibits the measured activity by half. The low end stands for greater potency in that assay, the high end for weaker potency in that assay.

For the origin of these results see ChEMBL document CHEMBL1146008, “Design, synthesis, and evaluation of novel biarylpyrimidines: a new class of ligand for unusual nucleic acid structures” (J Med Chem, 2006).
